How the values were obtained:
HT-29 [1] = assay: Cytotoxicity against human HT-29 cells under hypoxic condition assessed as inhibition of cell proliferation after 4 hrs by SRB method; assay type: functional, cell-based; conditions: HT-29, 4 h
Procedure, shortened: (§1)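 Log-phase monolayers were exposed 4 h under 20% O₂ or anoxia (<20 ppm O₂), then stained with sulforhodamine B 5 days later. IC50, interpolated as the concentration reducing cell density to 50% of same-plate controls, is given as mean of 3−9 experiments. HCR = IC50(oxic)/IC50(hypoxic), taken as the mean of intraexperiment ratios from 3−6 experiments.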

HT-29 [2] = assay: Cytotoxicity against human HT-29 cells under oxic condition assessed as inhibition of cell proliferation after 4 hrs by SRB method; assay type: functional, cell-based; conditions: HT-29, 4 h; procedure, shortened: as §1
HT-29 [3] = assay: Ratio of IC50 for human HT-29 cells under oxic condition to IC50 for human HT-29 cells under hypoxic condition; assay type: functional; procedure, shortened: as §1
SiHa [4] = assay: Cytotoxicity against human SiHa cells under oxic condition assessed as inhibition of cell proliferation after 4 hrs; assay type: functional, cell-based
Procedure, shortened: (§2)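 Log-phase monolayers were exposed to drug for 4 h, aerobic (20% O2) for line 5 and anoxic (<20 ppm O2) for line 4. Cell density was read by sulforhodamine B staining 5 days later. IC50 was interpolated as the concentration reducing density to 50% of same-plate controls; mean ± SEM of 3–9 experiments.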

SiHa [5] = assay: Cytotoxicity against human SiHa cells under hypoxic condition assessed as inhibition of cell proliferation after 4 hrs; assay type: functional, cell-based; procedure, shortened: as §2

SMILES	IC50 (HT-29 [1]) [nM]	IC50 (HT-29 [2]) [nM]	Ratio IC50 (HT-29 [3])	IC50 (SiHa [4]) [nM]	IC50 (SiHa [5]) [nM]
CN(C)CCOc1ccc2[nH]c(C(=O)N3CC(COS(C)(=O)=O)c4c3cc([N+](=O)[O-])c3cc(S(=O)(=O)NCCO)ccc43)cc2c1 (stereo not drawn)	2200	13000	7.4	4100	380
CN(C)CCOc1ccc2[nH]c(C(=O)N3CC(COS(=O)(=O)Cc4ccccc4)c4c3cc([N+](=O)[O-])c3cc(C(N)=O)ccc43)cc2c1 (stereo not drawn)	38	2200	58	530	120
N#Cc1ccc2c3c(cc([N+](=O)[O-])c2c1)N(C(=O)c1cc2cc(OCCO)ccc2[nH]1)CC3COS(=O)(=O)Cc1ccccc1 (stereo not drawn)	490	2500	5.2	710	35
COc1cc2cc(C(=O)N3CC(CCl)c4c3cc([N+](=O)[O-])c3cc(C(=O)NCCO)ccc43)[nH]c2c(OC)c1OC (stereo not drawn)	3200	5700	1.7		
O=C(c1cc2cc(OCCN3CCOCC3)ccc2[nH]1)N1CC(COS(=O)(=O)Cc2ccccc2)c2c1cc([N+](=O)[O-])c1cc(S(=O)(=O)NCCO)ccc21 (stereo not drawn)	> 20000	50000	<2.5	23000	39
COc1cc2cc(C(=O)N3CC(COS(C)(=O)=O)c4c3cc([N+](=O)[O-])c3cc(S(=O)(=O)NCCO)ccc43)[nH]c2c(OC)c1OC (stereo not drawn)	14000	14000	8.6	6300	2100
COc1ccc(/C=C/C(=O)N2CC(COS(C)(=O)=O)c3c2cc([N+](=O)[O-])c2cc(S(=O)(=O)NCCO)ccc32)cc1 (stereo not drawn)	4100	26000	31	11000	320
CN(C)CCOc1ccc2[nH]c(C(=O)N3CC(COS(=O)(=O)Cc4ccccc4)c4c3cc([N+](=O)[O-])c3cc(S(N)(=O)=O)ccc43)cc2c1 (stereo not drawn)	90	1600	18	370	45
COc1cc2cc(C(=O)N3CC(COS(=O)(=O)Cc4ccccc4)c4c3cc([N+](=O)[O-])c3cc(C#N)ccc43)[nH]c2c(OC)c1OC (stereo not drawn)	43	2600	94	650	26
CN(C)CCOc1ccc2[nH]c(C(=O)N3CC(CCl)c4c3cc([N+](=O)[O-])c3cc(C(=O)NCCO)ccc43)cc2c1 (stereo not drawn)	110	12000	485	4200	240
COc1ccc(/C=C/C(=O)N2CC(COS(=O)(=O)Cc3ccccc3)c3c2cc([N+](=O)[O-])c2cc(S(=O)(=O)NCCO)ccc32)cc1 (stereo not drawn)	950	47000	50	7300	370
COc1cc2cc(C(=O)N3CC(COS(=O)(=O)Cc4ccccc4)c4c3cc([N+](=O)[O-])c3cc(C(=O)NCCO)ccc43)[nH]c2c(OC)c1OC (stereo not drawn)	610	15000	13	900	160
COc1cc2cc(C(=O)N3CC(COS(=O)(=O)Cc4ccccc4)c4c3cc([N+](=O)[O-])c3cc(S(=O)(=O)NCCO)ccc43)[nH]c2c(OC)c1OC (stereo not drawn)	360	8400	23	940	110
CN(C)CCOc1ccc2[nH]c(C(=O)N3CC(COS(=O)(=O)Cc4ccccc4)c4c3cc([N+](=O)[O-])c3cc(S(=O)(=O)NCCO)ccc43)cc2c1 (stereo not drawn)	3900	38000	9.7	4500	55

Reference: ChEMBL document CHEMBL2163287, “Nitro seco analogues of the duocarmycins containing sulfonate leaving groups as hypoxia-activated prodrugs for cancer therapy” (J Med Chem, 2012)
